Residue numbers refer to the chain shown, from its start. Each block holds one compound with its values, some of them ahead of it.
Tests used:
[1] = molecular target: T1, human alkyltransferase (wild type) (Homo sapiens, UniProt P16455); conditions: cited from earlier work
T1 sequence (P16455 1-207): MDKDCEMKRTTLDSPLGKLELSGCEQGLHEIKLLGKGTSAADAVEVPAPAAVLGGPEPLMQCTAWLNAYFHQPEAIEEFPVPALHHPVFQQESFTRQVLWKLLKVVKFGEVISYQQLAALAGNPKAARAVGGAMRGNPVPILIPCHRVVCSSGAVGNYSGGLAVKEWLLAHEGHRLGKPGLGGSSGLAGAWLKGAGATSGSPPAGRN

alkyltransferase = conditions: BG free base; cited from earlier work
[2] = molecular target: T2, S159A mutant alkyltransferase (Homo sapiens, UniProt P16455, S159A); assay: Inactivation of purified S159A mutant alkyltransferase in vitro; format: biochemical; conditions: 30 min at 37°C
T2 sequence (P16455 1-207 S159A): T1 sequence (P16455 1-207) with S159A

[3] = Stability in aqueous solution; format: physicochemical; conditions: for rearrangement to N^6-substituted 2-aminoadenine in heated water: heating
[4] = molecular target: T1, human alkyltransferase (wild type); assay: Inactivation of purified recombinant human alkyltransferase in vitro; format: biochemical; conditions: for less effective than BG: ortho-substituted BG derivatives
HT29 cells = assay: Sensitization of HT29 cells to killing by BCNU; format: cell-based, human; conditions: 2 h exposure prior to 40 μM BCNU; colony forming assay
How it was run: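 HT29 cells in RPMI 1640 with 10% FBS. 24 h after plating, cells get test compound at varied concentrations for 2 h, then 40 μM BCNU for 2 h. Medium is then replaced with inhibitor-containing, BCNU-free medium for 16–18 h. Cells are replated at 250–1000 per 25 cm2 flask and grown 8 days. Colonies are saline-washed, stained with 0.5% crystal violet in ethanol, and counted.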

Solubility = format: physicochemical; conditions: at physiological pH

Structure (SMILES): Nc1nc(OCc2ccccc2)c2nc[nH]c2n1 [BG, O^6-Benzylguanine]
enhancement of inactivation of alkyltransferase by the presence of DNA [1]: 3–4 fold
rate constant for the reaction (alkyltransferase): ~600 M⁻¹ s⁻¹

Structure (SMILES): NCc1ccc(COc2nc(N)nc3nc[nH]c23)cc1 [Compound 1, O^6-[4-(Aminomethyl)benzyl]guanine]
IC50 ([2]; ED50 + DNA, + DNA): 28 nM
IC50 ([2]; ED50 No DNA, no DNA): 160 nM
rearrangement to N^6-substituted 2-aminoadenine in heated water [3]: not observed

Structure (SMILES): NCc1cccc(COc2nc(N)nc3nc[nH]c23)c1 [Compound 2, O^6-[3-(Aminomethyl)benzyl]guanine]
sensitizing HT29 cells to BCNU (HT29 cells): much more effective than compound 1
rearrangement to N^6-substituted 2-aminoadenine in heated water [3]: not observed
solubility relative to BG (Solubility): approx. 1000 times

Now from value to compound:

less effective than BG [4]: > 200 fold
Structure (SMILES): Cc1ccccc1COc1nc(N)nc2nc[nH]c12 [Compound 6, O^6-[2-(Methyl)benzyl]guanine]

inhibition at 1000 µM ([4]; read-out: inhibition of alkyltransferase): < 10%
Structure (SMILES): Nc1nc(NCc2ccccc2CO)c2[nH]cnc2n1 [Compound 7, N^6-[2-(Hydroxymethyl)benzyl]-2-aminoadenine]

less effective than BG [4]: > 200 fold
half life of rearrangement of 3 to 7 ([3]; aqueous solution, 37°C (0.1 M sodium phosphate buffer pH 7.4, followed by UV, first order kinetics)): 51 h
Structure (SMILES): NCc1ccccc1COc1nc(N)nc2nc[nH]c12 [Compound 3, O^6-[2-(Aminomethyl)benzyl]guanine]
